# Calls of active or inactive are those of the source. No cut-off for these calls is given here.
# Experiments:
# HMEC-1 [1] = assay: Antiangiogenic activity in HMEC-1 cells assessed as inhibition of endothelial microtubes formation at <75 uM incubated for 24 hrs by matrigel based imaging analysis; assay type: functional, cell-based; details: Homo sapiens
# Summary of the method: (§1)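 HMEC-1 cells at 2 × 10^4 cells/well seeded on Matrigel (10 mg/mL, gelled 30 min at 37 °C) in EGM-2MV medium with SingleQuots, allowed to attach 30 min at 37 °C. Compounds then added in medium; after 24 h at 37 °C, microtube formation/destruction evaluated from pictures.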
# HT-29 [2] = assay: Immunomodulatory activity in human HT-29 cells co-cultured with interferon gamma-stimulated THP-1 cells assessed as reduction in IL-6 level at 100 uM incubated for 48 hrs by ELISA analysis relative to control; assay type: functional; parameters: scale not given: the % may be the effect or the level left
# Summary of the method: (§2)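 HT-29 cells co-cultured with IFN-γ (10 ng/ml)-stimulated THP-1 cells and treated 48 h with compound at 100 µM. Culture media collected and IL-6 measured by human IL-6 ELISA, in pg/mL and as % of control. Mean of three experiments.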
# HT-29 [3] = assay: Antiproliferative activity against human HT-29 cells assessed as relative PD-L1 protein expression in membrane at 100 uM incubated for 48 hrs by flow cytometry analysis relative to control; assay type: functional
# HEK293 [4] = assay: Anti-vasculogenic activity against HEK293 cells assessed as disruption of tube-like structures at <75 uM incubated for 24 hrs by Matrigel based imaging analysis; assay type: functional, cell-based; details: Homo sapiens
# Summary of the method: (§3)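 HEK-293 cells seeded at 5 × 10^4 cells/well on Matrigel (pre-incubated with medium 24 h at 37 °C), grown 24 h at 37 °C until tube-like structures form; compounds then added in medium and incubated a further 24 h at 37 °C. Disruption of preformed tube-like structures assessed by imaging.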
# HT-29 [5] = assay: Antiproliferative activity against human HT-29 cells assessed as relative VEGFR-2 protein expression in membrane at 100 uM incubated for 48 hrs by flow cytometry analysis relative to control; assay type: functional
# HT-29 [6] = assay: Immunomodulatory activity in human HT-29 cells co-cultured with interferon gamma-stimulated THP-1 cells assessed as relative IL-6 level at 100 uM incubated for 48 hrs by ELISA analysis relative to control; assay type: functional; summary of the method: as §2
# HT-29 [7] = assay: Antiproliferative activity against human HT-29 cells assessed as relative VEGFR-2 protein expression in whole cell at 100 uM incubated for 48 hrs by flow cytometry analysis relative to control; assay type: functional
# HT-29 [8] = assay: Immunomodulatory activity in human HT-29 cells co-cultured with interferon gamma-stimulated THP-1 cells assessed as relative PD-L1 protein expression in membrane at 100 uM incubated for 48 hrs by flow cytometry analysis relative to control; assay type: functional
# HT-29 [9] = assay: Immunomodulatory activity in human HT-29 cells co-cultured with interferon gamma-stimulated THP-1 cells assessed as IL-6 level at 100 uM incubated for 48 hrs by ELISA analysis (reference value: 192 +/- 16 pg/ml); assay type: functional; summary of the method: as §2
# [10] = Cytotoxicity against HEK293 cells assessed as reduction in cell viability incubated for 48 hrs by MTT assay; assay type: toxicity, cell-based; details: human
# Summary of the method: (§4)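 MTT dye-reduction assay. Cells at 5 × 10^3/well in DMEM with 10% FBS, treated with serial dilutions of compound (DMSO stocks) for 2 days at 37 °C, 5% CO2. MTT added for a further 3 h, formazan dissolved in DMSO, absorbance read at 550 nm. Viability expressed as % of untreated cells; IC50 determined graphically from three independent experiments.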
# HT-29 [11] = assay: Antiproliferative activity against human HT-29 cells assessed as relative PD-L1 protein expression in whole cell at 100 uM incubated for 48 hrs by flow cytometry analysis relative to control; assay type: functional
# HT-29 [12] = assay: Antiproliferative activity against human HT-29 cells assessed as reduction in IL-6 secretion at 100 uM incubated for 48 hrs by ELISA assay; assay type: functional, cell-based
# Summary of the method: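 HT-29 monocultures at 10^5 cells/well treated 48 h with compound at 100 µM in 500 µL growth medium. Media collected and secreted IL-6 measured with a human IL-6 ELISA kit.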
# HT-29 [13] = assay: Antiproliferative activity against human HT-29 cells assessed as reduction in cell viability incubated for 48 hrs by MTT assay; assay type: functional, cell-based; details: HT-29, 48 h; summary of the method: as §4
# HT-29 [14] = assay: Immunomodulatory activity in human HT-29 cells co-cultured with interferon gamma-stimulated THP-1 cells assessed as relative CD-47 protein expression in membrane at 100 uM incubated for 48 hrs by flow cytometry analysis relative to control; assay type: functional
# HMEC-1 [15] = assay: Antiangiogenic activity in HMEC-1 cells assessed as inhibition of endothelial microtubes formation at 100 uM incubated for 24 hrs by matrigel based imaging analysis; assay type: functional, cell-based; details: Homo sapiens; summary of the method: as §1
# MCF7 = assay: Antiproliferative activity against human MCF7 cells assessed as reduction in cell viability incubated for 48 hrs by MTT assay; assay type: functional, cell-based; details: MCF7, 48 h; summary of the method: as §4
# HT-29 [16] = assay: Antiproliferative activity against human HT-29 cells assessed as relative c-Myc protein expression at 100 uM incubated for 48 hrs by flow cytometry analysis relative to control; assay type: functional
# A549 = assay: Antiproliferative activity against human A549 cells assessed as reduction in cell viability incubated for 48 hrs by MTT assay; assay type: functional, cell-based; details: A549, 48 h; summary of the method: as §4
# [17] = Toxicity against interferon gamma-stimulated human THP-1 monocyte cells co-cultured with human HT-29 cells assessed as reduction in cell viability at 100 uM incubated for 48 hrs by flow cytometry analysis; assay type: cell-based; details: thp-1, 48 h
# Summary of the method: (§5)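 HT-29 cells at 10^5/well seeded and grown 24 h. Medium then replaced with medium containing IFN-γ (10 ng/ml), 5 × 10^5 THP-1 cells/well and compound at 100 µM; DMSO used as control. After 48 h, THP-1 cells collected from supernatant and cancer cells by trypsinisation. Both fixed in 4% paraformaldehyde and counted by flow cytometry relative to control.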
# HT-29 [18] = assay: Immunomodulatory activity in human HT-29 cells co-cultured with interferon gamma-stimulated THP-1 cells assessed as cell viability at 100 uM incubated for 48 hrs by flow cytometry analysis relative to control; assay type: functional; details: read-out: Activity; summary of the method: as §5
# HEK293 [19] = assay: Anti-vasculogenic activity against HEK293 cells assessed as disruption of tube-like structures at 100 uM incubated for 24 hrs by Matrigel based imaging analysis; assay type: functional, cell-based; details: Homo sapiens; summary of the method: as §3
# HT-29 [20] = assay: Immunomodulatory activity in human HT-29 cells co-cultured with interferon gamma-stimulated THP-1 cells assessed as inhibition of cell growth at 100 uM incubated for 48 hrs by flow cytometry analysis relative to control; assay type: functional; summary of the method: as §5
# HT-29 [21] = assay: Immunomodulatory activity in human HT-29 cells co-cultured with interferon gamma-stimulated THP-1 cells assessed as inhibition of CD-47 protein expression at 100 uM incubated for 48 hrs by flow cytometry analysis relative to control; assay type: functional
# HT-29 [22] = assay: Immunomodulatory activity in human HT-29 cells co-cultured with interferon gamma-stimulated THP-1 cells assessed as induction of morphological changes by measuring rounded cell morphology at 100 uM incubated for 48 hrs; assay type: functional, cell-based
# Summary of the method: (§6)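 HT-29 cells co-cultured with IFN-γ-stimulated THP-1 cells and treated 48 h with compounds at 100 µM, with DMSO as control. Cell shrinkage and rounded morphology assessed by microscopy images.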
# HT-29 [23] = assay: Immunomodulatory activity in human HT-29 cells co-cultured with interferon gamma-stimulated THP-1 cells assessed as induction of morphological changes by measuring cell shrinkage at 100 uM incubated for 48 hrs; assay type: functional, cell-based; summary of the method: as §6
# HT-29 [24] = assay: Immunomodulatory activity in human HT-29 cells co-cultured with interferon gamma-stimulated THP-1 cells assessed as reduction in number of cells at 100 uM incubated for 48 hrs; assay type: functional, cell-based; summary of the method: as §5
IC50 (HT-29 [13]) [µM],IC50 (MCF7) [µM],IC50 (A549) [µM],Compound,Activity (HMEC-1 [1]),Activity (HT-29 [3]) [%],Activity (HEK293 [4]),Activity (HT-29 [5]) [%],Activity (HT-29 [6]) [%],Activity (HT-29 [7]) [%],Activity (HT-29 [8]) [%],Activity (HT-29 [9]) [pg/mL],IC50 at 48 h [10] [µM],Activity (HT-29 [11]) [%],Activity (HT-29 [12]),Activity (HT-29 [14]) [%],Activity (HMEC-1 [15]),Activity (HT-29 [16]) [%],Activity [17],viability at 100 µM (HT-29 [18]) [%],Activity (HEK293 [19]),other results
81,88,> 100,Nc1cccc(-c2nnn(Cc3cccc(Cl)c3)n2)c1,inactive,>100,inactive,97,3,99,94,6,> 100,97,inactive,95,Active,76,Non-Toxic,48,Active,Activity (HT-29 [2]): >95%
72,> 100,> 100,Nc1cccc(-c2nnn(Cc3ccc(Cl)cc3)n2)c1,inactive,>100,inactive,>100,6,96,114,11,91,99,inactive,93,Active,80,Non-Toxic,22,Active,Activity (HT-29 [2]): 94%; inhibition at 100 µM (HT-29 [20]): > 70%
> 100,> 100,39,O=[N+]([O-])c1cccc(-c2nnn(Cc3ccc(Br)cc3)n2)c1,,>100,,96,,71,93,,> 100,93,,87,,72,Non-Toxic,52,,
,,,Cc1cccc(Cn2nnc(-c3cccc(N)c3)n2)c1,,>100,,>100,,>100,99,,,81,,69,,>100,Non-Toxic,15,,inhibition at 100 µM (HT-29 [21]): > 30%; inhibition at 100 µM (HT-29 [20]): > 70%
,,,Nc1cccc(-c2cn(Cc3ccc(Cl)cc3)nn2)c1,inactive,,inactive,,98,,140,189,,,inactive,91,Active,,Non-Toxic,5,Active,Activity (HT-29 [22]): Active; Activity (HT-29 [23]): Active; inhibition at 100 µM (HT-29 [20]): > 90%; Activity (HT-29 [24]): Active
,,,Nc1cccc(-c2cn(Cc3ccc(Br)cc3)nn2)c1,inactive,,inactive,,95,,154,183,,,inactive,92,Active,,Non-Toxic,8,Active,Activity (HT-29 [22]): Active; Activity (HT-29 [23]): Active; inhibition at 100 µM (HT-29 [20]): > 90%; Activity (HT-29 [24]): Active
,,,Cc1ccc(Cn2nnc(-c3cccc(N)c3)n2)cc1,,,,,,,90,,,,,67,,,Non-Toxic,28,,inhibition at 100 µM (HT-29 [21]): > 30%; inhibition at 100 µM (HT-29 [20]): > 70%
81,> 100,> 100,O=[N+]([O-])c1cccc(-c2nnn(Cc3ccccc3Cl)n2)c1,,98,,97,,53,108,,> 100,89,,87,,86,Non-Toxic,44,,
,,,Nc1cccc(-c2nnn(Cc3ccccc3Cl)n2)c1,inactive,95,inactive,96,3,92,93,6,,>100,inactive,86,Active,>100,Non-Toxic,61,Active,Activity (HT-29 [2]): >95%
> 100,84,> 100,O=[N+]([O-])c1cccc(-c2nnn(Cc3ccc(Cl)cc3)n2)c1,,93,,95,,45,93,,> 100,87,,88,,90,Non-Toxic,93,,
,,,COc1ccc(Cn2nnc(-c3cccc(N)c3)n2)cc1,,>100,,>100,,75,100,,,99,,58,,75,Non-Toxic,45,,Activity (HT-29 [22]): Active; inhibition at 100 µM (HT-29 [21]): > 30%; Activity (HT-29 [23]): Active; Activity (HT-29 [24]): Active

# Reference: ChEMBL document CHEMBL5390247, “Aryl azoles based scaffolds for disrupting tumor microenvironment” (Bioorg Med Chem, 2023)
